This is an account of results in article PMC5207485 (Bioorganic & medicinal chemistry, 2016).

The term Ki denotes a measure of affinity in units of concentration, obtained from inhibition or displacement.

Data set [1] can be described thus: Plasma concentration of ALS-I-41 after IN or IM administration. The conditions noted are these: for Time Plasma Max: male rhesus. The format is in vivo, rhesus macaque.
The nature of data set [2]: CSF concentration of ALS-I-41 after IN or IM administration. The class given is in vivo, rhesus macaque. To be noted: for Time Max: macaque CSF; for Ave Max in CSF / Time CSF Max: male rhesus. In a few lines:
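Four male rhesus macaques (5 yr, 9–13 kg) under IM Telazol (4–5 mg/kg) with IV propofol drip (10 mg/kg/hr). Test compound in propylene glycol, given IN by face-mask pediatric nebulizer over 8 min (dose from nebulizer residue) or IM 6.15 mg into the inner thigh. Lumbar CSF was analysed unprocessed by LC-MS/MS in duplicate (C18, 70:30:0.1 water/methanol/formic acid). Detection limit ~1 pg/ml; blood-contaminated samples excluded.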

Another data set addresses human OXTR. The conditions noted are these: displacing [^3H]OT at a concentration of 2 nM; cited from earlier work.
The conditions of data set [3]: rhesus macaque, intravenous dose; cited from earlier work.
The nature of data set [4]: PET scan of [18F]ALS-I-41 in a cynomolgus macaque, IV bolus. The class given is in vivo, cynomolgus macaque (Macaca fascicularis). In a few lines:
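Single male cynomolgus macaque (8.1 kg), Telazol 3 mg/kg IM, then intubated and ventilated on 1–2% isoflurane in oxygen with continuous vital monitoring. 5 mCi of the [18F]tracer given IV, then brain PET for 2 h, co-registered to the animal's MRI. Summed frames at 9–26 min and 90–120 min post-injection were used to assess distribution.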

Data set [5] in a line: PET imaging of [18F]ALS-I-41 in Sprague-Dawley rats. The format is in vivo. The conditions noted are these: rat PET. Summed up:
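Female Sprague-Dawley rats (200–330 g), isoflurane induction 4–5% and maintenance 1–2% in oxygen, vitals and temperature monitored. [18F]tracer was given IM at 340–390 μCi in 100 μl above the knee, with scanning from 15 min post-injection, or as a 30 min tail-vein infusion of 250–310 μCi in 10% ethanol/saline by syringe pump. 2 h PET with Co-57 attenuation correction; time-activity curves for whole brain, arm muscle and skull.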

For data set [6] the following is noted: titi monkey models; cited from earlier work.
Data set [7] in a line: CSF OT levels after IV and IN nasal spray OT, maximum 5 IU/kg. The format is in vivo. The conditions noted are these: macaque, maximum of 5 IU/kg OT, same calculation from data of ref 38.
The conditions of data set [8]: macaque, IN nasal spray, maximum of 5 IU/kg OT; cited from earlier work.
For data set [9] the following is noted: IN 24 IU OT, 75 minutes post administration, baseline 20 pg/ml; cited from earlier work.
Setting [10] is: aerosolized IN high dose, ave dose 7690 μg.
Setting [11] is: aerosolized IN low dose, ave dose 202 μg.
Setting [12] is: rhesus, IN 7.5 mg target dose vs low dose.

Like-named read-outs stand apart in the source and are kept apart here.

Consider `CS(=O)(=O)N1CCC(Oc2ccc(CC(=O)N3CCC(N4C(=O)CCc5ccccc54)CC3)c(OCCF)c2)CC1` [ALS-I-41], for which the “Time Plasma Max” value in data set [1] (IM, dose 6150 μg) is on record as 60 m; in data set [1] (setting [10]), 15 m; in [1] (setting [11]), 5 m. In data set [1] (setting [12]), the “increase in plasma concentrations, high dose IN in comparison to low dose IN” value turned out to be 150 fold. In addition, the “Time Max” value is reported as 120 m in [2] (IM 6.15 mg) and 60 m in data set [2] (IN 7.69 mg). Further, in data set [2] (macaque, after IN or IM administration), the “time retained within the brain” value is on record as “over 2 hours”. For the same compound, the “Ave Max in CSF” value in data set [2] (IM, dose 6150 μg) was 478 pg/mL; in data set [2] (setting [10]), 97.2 pg/mL; in [2] (setting [11]) it was 7.36 pg/mL. Besides, the “Time CSF Max” value is 120 m in data set [2] (IM, dose 6150 μg); 60 m in data set [2] (setting [10]); 120 m in data set [2] (setting [11]). In addition, in data set [2] (rhesus macaque, via CSF extraction and PET imaging), the brain penetration entry was “mild brain penetrant”. In data set [2] (setting [12]), the “increase in CSF concentration, high dose IN in comparison to low dose IN” value is given as 14 fold. In addition, the Ki on human OXTR is 16 nM.
For the compound `Cc1ccccc1N1CCN(S(=O)(=O)CC23CCC(CC2NC(=O)C(N)CCS(C)(=O)=O)C3(C)C)CC1` [L-368,899], the “time remaining in the CSF post injection” value in data set [3] was “over 250 minutes”.
With `CS(=O)(=O)N1CCC(Oc2ccc(CC(=O)N3CCC(N4C(=O)CCc5ccccc54)CC3)c(OCC[18F])c2)CC1` [[^18F]ALS-I-41], the “time at which distribution of the tracer throughout the entire brain peaked” value in [4] (cynomolgus macaque, 5 mCi IV bolus) lay within 15 to 30 min. Further, the “brain uptake versus neck muscle tissue (TAC)” value in data set [4] (cynomolgus macaque, 5 mCi IV, 2 hour scan) is “only a fraction of the dose reaches the brain”. For the same compound, the “tracer remaining in the thalamic region at the end of the scan” value in [4] (cynomolgus macaque, 2 hour scan) is on record as “very little remained”. In addition, the bone uptake result in data set [4] (monkey model (macaque PET scan)) is reported as “no significant bone uptake detected”. In addition, in [5], the “metabolism suggested by rapid uptake in the bone” value is “rapidly metabolized on first pass”. Also, the brain penetration result in [6] is reported as “no significant brain penetration”.
For the compound oxytocin [OT], the “maximum reported CSF OT increase” value in data set [7] was about 22 pM. Also, the “change of CSF OT” value in data set [8] is given as “no significant change”. Also, the “OT levels in human CSF post administration” value in data set [9] was 30 pg/mL.
